T cruzi inh – T. cruzi replication inhibition; T. cruzi beta-gal in NIH3T3, luminescence, 90 h; inhibition, % (concentration not given with the values); 300,000 compounds, 1.4% hits; AID 1885;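 active = mean inhibition across valid replicates above about 55%, limit read from the data; inconclusive = mean below that limit but half or more replicates reach it; inactive = mean below it, under half of replicates reach it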;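 also: signal also drops with host cell toxicity which is not excluded here; higher percent means less beta-gal luminescence so fewer parasites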
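Test system: β-gal T. cruzi (Tulahuen C4) inside NIH/3T3 cells / Quantity: 5,000 cells/well / Measured by: luminescence from GalScreen with 0.05% NP40, read after 60 min / Medium: DMEM plus 2% FBS / Measure: parasite load inhibition, % / Reagent: Tulahuen C4 trypomastigotes, 5000/well / Schedule: co-culture of at least 90 h after 3 h attachment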
HSF1 activator – increases HSF-1 driven luciferase reporter signal | NIH3T3-HGL HSF-1 luciferase reporter, MG132, 8 h; 100% = twice DMSO control signal | activation, % at 9 µM | 300,000 compounds, 1.7% hits;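 active = mean replicate activation of at least 50% with a set share of replicates each reaching 50%; inconclusive = only one of those two conditions met; inactive = mean below 50% and too few replicates reaching it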
HSF1 inhib – HSF1 inhibition; NIH3T3-HGL HSE-luciferase, MG132-induced, luminescence 8 h; hits give low values; activity change, negative = inhibition, % at 7.5 µM (by protocol); 300,000 compounds, 0.77% hits; AID 2098;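 active = more than half of replicate wells show activity change below -50%, luminescence cut by over half; inconclusive = some wells, but at most half, below -50%; inactive = no replicate well below -50%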;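 also: luciferase reports HSF-1 transcriptional activity via heat shock element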
Calb FLC – C. albicans growth modulation with fluconazole. C. albicans CaCi-2 + fluconazole, Alamar Blue growth, 48 h. growth inhibition, % (concentration not given with the values). 300,000 compounds, 0.57% hits;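 active = growth inhibition above about 58% in most replicates, limit read from the data, passing the limit was not always enough; inconclusive = exactly half the replicates above a set limit; inactive = most replicates below a set limit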;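 also: all wells also contain fluconazole at 8 µg/ml as a sub-toxic cotreatment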
HIF act – HIF pathway transcriptional activation | U2OS HRE-luciferase reporter, luminescence; normalized: DMSO 0%, desferrioxamine 100% | activation, % at 7.5 µM (by protocol) | 300,000 compounds, 0.32% hits | AID 1910;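 active = mean activation of at least 10% of the iron chelator positive control signal, with at least half of replicates also reaching 10%; inconclusive = mean and replicate majority disagree about reaching 10%; inactive = mean and most replicates under 10%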
Large screens that a line does not name were inactive. Compounds with a hit are over-represented: about 4.4% of the library has one in this group of screens.

CCc1ccc(C(C)NC(=O)c2ccc3c(c2)OCO3)cc1 (stereo unspecified)	none
O=C(OCC(=O)N1CCc2ccccc21)c1ccccc1	HSF1 activator 68
COC(=O)c1cccc(Cn2c(Cl)c(/C=N/Nc3ccccc3C)sc2=O)c1	HSF1 activator 151
CCCCn1c(NCc2ccccc2NS(=O)(=O)c2ccc(C)cc2)nc2ccccc21	T cruzi inh 57
CC1CCN(CC(=O)N2CC(=O)Nc3ccccc32)CC1	none
O=C1NC2(CCCCC2)NN1c1ccccc1	none
Cc1cccc(N(C(=O)c2ccco2)C(C(=O)NC2CCCC2)c2cccnc2)c1C (stereo unspecified)	HSF1 inhib -79
O=C(COC(=O)c1cccs1)Nc1nnc(-c2ccccc2)o1	none
CCOc1ccc(CN(C)CC(=O)Nc2cccc(S(=O)(=O)N(C)c3ccccc3)c2)cc1	T cruzi inh 73
O=c1cc(CSc2ccc(Cl)cc2)nc(N2CCCCC2)[nH]1	HSF1 activator 65
COc1ccc2c(c1)-c1c(sn(-c3ccccc3)c1=S)C(C)(C)N2	HSF1 activator 55, Calb FLC inconclusive
COC1CCN(Cc2c(C(=O)N3CCN(C4CCCCC4)CC3)nc3ccccn23)CC1	T cruzi inh 59
O=C(CN1CCN(S(=O)(=O)c2ccc(Br)cc2)CC1)N/N=C/c1ccc(Br)s1	T cruzi inh 63
CCOC(=O)c1nnc(-c2ccccc2)nc1Sc1ccccc1Cl	HSF1 activator 159
CC(C)(C)C(=O)OCc1nc(-c2ccc(C(F)(F)F)cc2)cs1	none
CCC(C)(C)c1ccc(OCCCC[n+]2cccc(C)c2)c(C(C)(C)CC)c1	T cruzi inh 60
COc1ccc(-c2cc(C(=O)OCC(=O)c3c(N)n(C)c(=O)n(C)c3=O)c3ccccc3n2)cc1	none
Clc1ccc(C2[C@H]3CN(Cc4cccnc4)[C@H](c4ccccc4)C34CC2(c2ccccc2)C4)cn1 (stereo partly specified)	T cruzi inh 56
CC(NCc1ccccc1O)C12CC3CC(CC(C3)C1)C2 (stereo unspecified)	none
COc1ccc(C2C=C(C)Nc3nc4ccccc4n32)cc1 (stereo unspecified)	HSF1 activator inconclusive
CC1CCCC(C)N1C(=O)COC(=O)Cn1cnc2c1c(=O)n(C)c(=O)n2C (stereo unspecified)	none
Cc1cc(-c2sccc2Br)nc(-n2cccc2)n1	HSF1 activator 72
O=c1c2c3c(sc2ncn1/N=C/c1ccc([N+](=O)[O-])o1)CCCC3	HSF1 activator 266
O=C(c1cc(Br)c[nH]1)N1CCSCC1	HSF1 inhib -84
Cc1ccccc1OCC(=O)Nc1ccccc1N1CCC(C)CC1	none
COC(=O)c1cccc(OCC(O)Cn2ccnc2)c1 (stereo unspecified)	none
NS(=O)(=O)c1ccc(NC(=O)COc2ccc(S(=O)(=O)N3CCCC3)cc2)cc1	none
CCCCC(OC(=O)c1ccco1)C(=O)NCc1ccc(C)cc1 (stereo unspecified)	none
Cc1ccc(C(=O)COC(=O)CN2C(=O)C3C4C=CC(C4)C3C2=O)cc1C (stereo unspecified)	none
CN(C)CCCN(C(=O)CCOc1ccccc1)c1nc2c(F)cccc2s1	T cruzi inh 59
O=C(NCc1ccc(N2CCCC2=O)cc1)Nc1cccc2ccccc12	none
C=CCn1c(SCc2csc(-c3ccc(Cl)cc3)n2)nnc1-c1ccccc1OC	HSF1 activator 57.6
COC(=O)CCN1CCC(c2cc(-c3cccc(C(F)(F)F)c3)n[nH]2)CC1	none
Cc1ccc2c(c1)S/C(=C/c1ccc[n+](CCO)c1)N2C	T cruzi inh 61, Calb FLC inconclusive
c1ccc(-c2nnc3sc(-c4cc5ccccc5o4)nn23)cc1	HIF act 17
Cc1ccc(NS(=O)(=O)c2ccc(C(=O)N3CC(C)CC(C)C3)cc2)cc1 (stereo unspecified)	none
Cc1ccc2ccc[n+](Cc3ccccc3)c2c1	none
CCN1CCN(CC(O)COCCOc2ccc(Br)cc2)CC1 (stereo unspecified)	none
Cc1cc(-c2ccc(Br)s2)nc(-n2cccc2)n1	none
COc1ccc(C2C(C#N)=C(N)Nc3nc4ccccc4n32)cc1 (stereo unspecified)	HSF1 activator 53
O=C(NCC1CCCO1)c1ccc(COc2ccccc2)cc1 (stereo unspecified)	none

Source: PubChem BioAssay (Broad Institute)
